Measured values as given in ChEMBL document CHEMBL4680226, “Design, synthesis, and evaluation of N-phenyl-4-(2-phenylsulfonamido)-benzamides as microtubule-targeting agents in drug-resistant cancer cells, displaying HDAC inhibitory response” (Eur J Med Chem, 2020).
Activity calls are given as the source filed them. The rule behind the calls is not given here.

Experiments:
[1] = Antiproliferative activity against human KB7D cells incubated for 48 hrs by SRB assay; assay type: functional
In short: (§1)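 KB parental and resistant sublines kept in RPMI 1640 with 5% FBS at 37 °C, 5% CO2. Cells plated, left overnight, then given graded compound concentrations for 48 h. A time-zero plate was fixed with 10% TCA at dosing. Cells were stained with 0.4% SRB in 1% acetic acid, unbound dye washed off, bound dye dissolved in 10 mM Tris base, and absorbance read at 515 nm.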

[2] = molecular target: T1, Tubulin (Homo sapiens) (UniProt P68371+Q9H4B7+P0DPH7+P68366+Q13509+Q71U36+P04350+Q3ZCM7+P07437+P68363+Q9BQE3+Q6PEY2+Q13885+Q9BVA1+Q9BUF5); experiment: Induction of microtubule disruption in human KB7D cells at 0.05 uM measured after 24 hrs by DAPI staining based deconvolution fluorescence microscopic analysis; assay type: cell-based
In short: (§2)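 Cells on glass coverslips treated 24 h, fixed in 4% paraformaldehyde for 15 min, and permeabilized with 0.5% Triton X-100. Blocked in PBS/2% BSA, stained with anti-beta-tubulin (1:250) and Alexa 488 anti-mouse (1:250), and mounted with DAPI. Imaged by wide-field deconvolution microscopy.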

[3] = molecular target: T1, Tubulin (Homo sapiens); experiment: Induction of microtubule disruption in human KB7D cells assessed as polymerized fraction at 0.01 uM measured after 16 hrs by SDS-PAGE analysis (reference value: 26.4 to 29%); assay type: cell-based
In short: (§3)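 KB-Vin or KB-7D cells treated 16 h, then lysed 5 min at 37 °C in the dark in hypotonic buffer (1% NP-40, 1 mmol/L MgCl2, 2 mmol/L EGTA, 50 mmol/L Tris-HCl pH 6.8, protease inhibitors). Spun 13000 rpm, 10 min, room temperature. Soluble supernatant and resuspended polymerized pellet run on SDS-PAGE.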

[4] = tested on: KB-VIN; experiment: Induction of apoptosis in human KB-VIN cells assessed as increase in cleaved caspase-8 expression at 0.05 uM measured after 48 hrs by Western blot analysis; assay type: functional, cell-based
In short: (§4)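 Resistant KB cells attached overnight, then drug-treated at the stated concentrations and times (24 h or 48 h). Lysates were immunoblotted for cleaved PARP, caspase-3, -8 and -9, and γH2AX, with anti-mouse or anti-rabbit IgG secondaries.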

[5] = tested on: KB-VIN; experiment: Cell cycle arrest in human KB-VIN cells assessed as increase in accumulation at sub-G1 phase at 0.5 uM measured after 24 hrs by propidium iodide staining based flow cytometry; assay type: functional
In short: (§5)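 Cells seeded at 2.5×10^5 per well and exposed to DMSO or compound for the stated times. They were washed in PBS and fixed overnight in ice-cold 70% ethanol at −20 °C. Staining used propidium iodide 80 µg/mL with 0.1% Triton X-100 and RNase A 100 µg/mL in PBS. DNA content was read by FACScan flow cytometry.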

[6] = tested on: KB7D; experiment: Induction of apoptosis in human KB7D cells assessed as increase in cleaved caspase-9 expression at 0.01 to 0.1 uM measured after 48 hrs by Western blot analysis; assay type: functional, cell-based; details: dose 0.01-0.1 µM
In short: (§6)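 KB-7D cells in RPMI 1640 with 5% FBS and 1% penicillin-streptomycin at 37 °C, 5% CO2, attached overnight. Treated with indicated concentrations for 24 or 48 h, lysed, and immunoblotted for cleaved caspases.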

[7] = molecular target: T1, Tubulin (Homo sapiens); experiment: Induction of microtubule disruption in human KB-VIN cells at 0.05 uM measured after 24 hrs by DAPI staining based deconvolution fluorescence microscopic analysis; assay type: cell-based; in short: as §2
[8] = tested on: KB7D; experiment: Induction of apoptosis in human KB7D cells assessed as increase in cleaved caspase-8 expression at 0.01 to 0.1 uM measured after 48 hrs by Western blot analysis; assay type: functional, cell-based; details: dose 0.01-0.1 µM; in short: as §4
[9] = tested on: KB7D; experiment: Induction of apoptosis in human KB7D cells assessed as increase in activated gammaH2AX expression by Western blot analysis; assay type: functional, cell-based; in short: as §4
[10] = tested on: KB-VIN; experiment: Induction of apoptosis in human KB-VIN cells assessed as increase in cleaved caspase-3 expression at 0.1 to 0.5 uM measured after 24 hrs by Western blot analysis; assay type: functional, cell-based; details: dose 0.1-0.5 µM; in short: as §4
[11] = tested on: KB; experiment: Antiproliferative activity against human KB cells incubated for 48 hrs by SRB assay; assay type: functional; in short: as §1
[12] = tested on: KB7D; experiment: Induction of apoptosis in human KB7D cells assessed as increase in activated gammaH2AX expression at 0.01 to 0.1 uM measured after 48 hrs by Western blot analysis; assay type: functional, cell-based; details: dose 0.01-0.1 µM; in short: as §4
[13] = molecular target: T1, Tubulin (Homo sapiens); experiment: Induction of microtubule disruption in human KB7D cells assessed as polymerized fraction at 1 uM measured after 16 hrs by SDS-PAGE analysis (reference value: 26.4 to 29%); assay type: cell-based; in short: as §3
[14] = tested on: KB-VIN; experiment: Induction of apoptosis in human KB-VIN cells assessed as increase in activated gammaH2AX expression at 0.05 uM measured after 48 hrs by Western blot analysis; assay type: functional, cell-based; in short: as §4
[15] = molecular target: Histone deacetylase 2 (Homo sapiens, UniProt Q92769); experiment: Inhibition of recombinant human C-terminal GST-tagged HDAC2 (1 to 488 residues) expressed in baculovirus infected insect cells using RHKKAc-AMC as substrate measured after 60 mins by fluorescence assay
Histone deacetylase 2, sequence (Q92769 whole entry, the tested form may be a part): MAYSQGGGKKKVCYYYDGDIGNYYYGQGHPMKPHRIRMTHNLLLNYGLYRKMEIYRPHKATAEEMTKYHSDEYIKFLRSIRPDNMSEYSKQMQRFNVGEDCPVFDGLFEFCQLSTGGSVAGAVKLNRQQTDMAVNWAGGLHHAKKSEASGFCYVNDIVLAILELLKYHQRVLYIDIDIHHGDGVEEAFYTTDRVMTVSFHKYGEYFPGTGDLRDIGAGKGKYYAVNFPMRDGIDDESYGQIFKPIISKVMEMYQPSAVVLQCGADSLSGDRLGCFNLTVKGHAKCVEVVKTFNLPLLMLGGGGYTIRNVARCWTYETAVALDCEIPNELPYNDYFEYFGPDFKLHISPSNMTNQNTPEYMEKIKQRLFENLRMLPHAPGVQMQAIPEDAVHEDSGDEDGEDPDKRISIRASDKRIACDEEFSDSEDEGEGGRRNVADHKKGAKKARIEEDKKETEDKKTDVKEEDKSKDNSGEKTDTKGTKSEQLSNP

[16] = tested on: KB-VIN; experiment: Induction of apoptosis in human KB-VIN cells assessed as increase in activated gammaH2AX expression at 0.1 to 0.5 uM measured after 24 hrs by Western blot analysis; assay type: functional, cell-based; details: dose 0.1-0.5 µM; in short: as §4
[17] = molecular target: T1, Tubulin (Homo sapiens); experiment: Induction of microtubule disruption in human KB-VIN cells assessed as polymerized fraction at 0.01 uM measured after 16 hrs by SDS-PAGE analysis (reference value: 23.1 to 25.5%); assay type: cell-based; in short: as §3
[18] = tested on: KB-VIN; experiment: Induction of apoptosis in human KB-VIN cells assessed as increase in cleaved caspase-3 expression by Western blot analysis; assay type: functional, cell-based; in short: as §4
[19] = tested on: KB-VIN; experiment: Induction of apoptosis in human KB-VIN cells assessed as increase in cleaved caspase-9 expression by Western blot analysis; assay type: functional, cell-based; in short: as §4
[20] = Antiproliferative activity against human KB-VIN cells incubated for 48 hrs by SRB assay; assay type: functional; details: KBVIN; in short: as §1
[21] = molecular target: Histone deacetylase 3/Nuclear receptor corepressor 2 (HDAC3/NCoR2) (Homo sapiens, UniProt O15379); experiment: Inhibition of human recombinant HDAC3/NCOR2 using RHKKAc-AMC as substrate measured after 60 mins by fluorescence assay; assay type: protein-complex assay
Histone deacetylase 3/Nuclear receptor corepressor 2 (HDAC3/NCoR2), sequence (O15379 whole entry): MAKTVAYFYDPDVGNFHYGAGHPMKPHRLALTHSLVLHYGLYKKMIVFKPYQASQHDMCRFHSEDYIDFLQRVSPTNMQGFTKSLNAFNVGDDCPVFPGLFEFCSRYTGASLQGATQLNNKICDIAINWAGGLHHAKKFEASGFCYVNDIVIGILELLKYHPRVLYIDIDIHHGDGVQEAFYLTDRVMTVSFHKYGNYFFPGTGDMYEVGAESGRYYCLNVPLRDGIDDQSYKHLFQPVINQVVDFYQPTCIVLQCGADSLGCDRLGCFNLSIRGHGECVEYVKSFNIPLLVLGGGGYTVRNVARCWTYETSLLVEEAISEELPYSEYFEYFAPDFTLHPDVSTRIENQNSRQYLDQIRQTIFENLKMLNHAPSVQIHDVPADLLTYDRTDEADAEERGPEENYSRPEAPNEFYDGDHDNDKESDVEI
Histone deacetylase 3/Nuclear receptor corepressor 2 (HDAC3/NCoR2), sequence (Q9Y618 whole entry, further chain): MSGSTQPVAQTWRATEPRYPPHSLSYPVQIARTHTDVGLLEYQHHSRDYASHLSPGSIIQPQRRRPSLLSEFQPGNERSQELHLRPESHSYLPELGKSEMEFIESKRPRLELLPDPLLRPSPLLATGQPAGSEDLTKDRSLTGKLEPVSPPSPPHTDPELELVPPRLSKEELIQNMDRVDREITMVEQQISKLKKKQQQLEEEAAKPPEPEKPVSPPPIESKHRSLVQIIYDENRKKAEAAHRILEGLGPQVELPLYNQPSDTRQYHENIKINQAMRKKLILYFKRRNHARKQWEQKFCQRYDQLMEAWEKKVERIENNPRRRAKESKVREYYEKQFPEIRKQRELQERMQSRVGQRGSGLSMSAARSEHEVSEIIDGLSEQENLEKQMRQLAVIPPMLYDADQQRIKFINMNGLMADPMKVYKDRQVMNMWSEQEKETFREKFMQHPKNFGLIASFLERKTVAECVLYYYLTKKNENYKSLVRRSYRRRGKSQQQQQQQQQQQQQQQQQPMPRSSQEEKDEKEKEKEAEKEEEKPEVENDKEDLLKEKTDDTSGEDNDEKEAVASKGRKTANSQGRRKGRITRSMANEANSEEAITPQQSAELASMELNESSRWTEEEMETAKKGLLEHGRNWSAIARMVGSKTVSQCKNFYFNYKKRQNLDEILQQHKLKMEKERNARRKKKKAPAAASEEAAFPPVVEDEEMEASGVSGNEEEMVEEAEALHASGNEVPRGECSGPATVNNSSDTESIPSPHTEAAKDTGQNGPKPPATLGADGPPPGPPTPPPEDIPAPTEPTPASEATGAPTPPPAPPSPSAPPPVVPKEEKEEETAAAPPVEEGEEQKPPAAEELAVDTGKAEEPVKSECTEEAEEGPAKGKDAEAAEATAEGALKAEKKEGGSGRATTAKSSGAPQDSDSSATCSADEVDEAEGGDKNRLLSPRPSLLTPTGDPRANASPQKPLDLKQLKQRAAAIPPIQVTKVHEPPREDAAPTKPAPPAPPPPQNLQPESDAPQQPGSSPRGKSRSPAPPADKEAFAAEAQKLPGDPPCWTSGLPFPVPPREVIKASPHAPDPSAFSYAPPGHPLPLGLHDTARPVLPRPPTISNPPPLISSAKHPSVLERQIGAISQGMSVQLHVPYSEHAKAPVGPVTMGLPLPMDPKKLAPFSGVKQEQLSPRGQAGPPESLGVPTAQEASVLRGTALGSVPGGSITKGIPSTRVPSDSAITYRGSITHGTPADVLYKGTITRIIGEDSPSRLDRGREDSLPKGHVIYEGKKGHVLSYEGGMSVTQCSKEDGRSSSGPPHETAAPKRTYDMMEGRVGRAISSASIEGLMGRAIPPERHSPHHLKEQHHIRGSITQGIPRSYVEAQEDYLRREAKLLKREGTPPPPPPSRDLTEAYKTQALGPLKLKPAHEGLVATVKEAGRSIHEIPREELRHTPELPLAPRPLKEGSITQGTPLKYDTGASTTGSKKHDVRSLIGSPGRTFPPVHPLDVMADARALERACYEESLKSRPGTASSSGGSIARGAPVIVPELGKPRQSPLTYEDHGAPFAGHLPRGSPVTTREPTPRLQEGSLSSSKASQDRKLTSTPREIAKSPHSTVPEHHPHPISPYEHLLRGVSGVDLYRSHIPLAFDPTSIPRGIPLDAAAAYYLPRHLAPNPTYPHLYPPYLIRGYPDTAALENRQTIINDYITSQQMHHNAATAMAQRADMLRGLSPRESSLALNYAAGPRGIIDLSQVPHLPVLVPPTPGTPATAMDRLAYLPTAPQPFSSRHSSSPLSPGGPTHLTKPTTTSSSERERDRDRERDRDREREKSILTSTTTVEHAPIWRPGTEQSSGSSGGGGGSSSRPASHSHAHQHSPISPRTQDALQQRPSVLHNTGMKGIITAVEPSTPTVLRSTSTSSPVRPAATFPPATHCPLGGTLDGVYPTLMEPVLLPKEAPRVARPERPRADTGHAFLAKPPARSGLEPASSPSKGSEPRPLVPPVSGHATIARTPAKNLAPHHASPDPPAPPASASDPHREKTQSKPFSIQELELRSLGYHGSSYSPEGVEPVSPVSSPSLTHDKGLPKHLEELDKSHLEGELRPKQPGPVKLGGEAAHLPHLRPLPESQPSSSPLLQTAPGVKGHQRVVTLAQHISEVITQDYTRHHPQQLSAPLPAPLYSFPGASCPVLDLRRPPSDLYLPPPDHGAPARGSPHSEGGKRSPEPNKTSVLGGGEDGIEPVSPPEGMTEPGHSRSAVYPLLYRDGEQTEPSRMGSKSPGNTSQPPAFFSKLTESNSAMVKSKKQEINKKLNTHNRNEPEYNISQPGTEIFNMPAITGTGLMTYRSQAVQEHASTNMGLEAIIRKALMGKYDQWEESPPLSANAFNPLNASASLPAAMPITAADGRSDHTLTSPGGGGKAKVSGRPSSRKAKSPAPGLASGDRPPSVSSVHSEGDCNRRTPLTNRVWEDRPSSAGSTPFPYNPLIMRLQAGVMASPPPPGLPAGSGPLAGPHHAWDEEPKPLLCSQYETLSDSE

[22] = tested on: KB7D; experiment: Induction of apoptosis in human KB7D cells assessed as increase in cleaved caspase-8 expression by Western blot analysis; assay type: functional, cell-based; in short: as §6
[23] = molecular target: T1, Tubulin (Homo sapiens); experiment: Induction of microtubule disruption in human KB7D cells assessed as polymerized fraction at 0.1 uM measured after 16 hrs by SDS-PAGE analysis (reference value: 26.4 to 29%); assay type: cell-based; in short: as §3
[24] = tested on: KB-VIN; experiment: Cell cycle arrest in human KB-VIN cells assessed as increase in accumulation at G2/M phase at 0.01 to 0.05 uM measured after 18 to 24 hrs by propidium iodide staining based flow cytometry; assay type: functional; details: dose 0.01-0.05 µM, time 18-24 hrs; in short: as §5
[25] = molecular target: T1, Tubulin (Homo sapiens); experiment: Induction of microtubule disruption in human KB-VIN cells assessed as polymerized fraction at 1 uM measured after 16 hrs by SDS-PAGE analysis (reference value: 23.1 to 25.5%); assay type: cell-based; in short: as §3
[26] = tested on: KB-VIN; experiment: Cell cycle arrest in human KB-VIN cells assessed as increase in accumulation at sub-G1 phase at 0.05 uM measured after 48 hrs by propidium iodide staining based flow cytometry; assay type: functional; in short: as §5
[27] = tested on: KB-VIN; experiment: Induction of apoptosis in human KB-VIN cells assessed as increase in cleaved PARP expression at 0.05 uM measured after 48 hrs by Western blot analysis; assay type: functional, cell-based; in short: as §4

Activity [2]: Active
Activity [3]: 14.4%
Activity [7]: Active
GI50 [11]: 10 nM
Activity [13]: 16%
IC50 [15]: 1470 nM
Activity [17]: 25.9%
IC50 [21]: 2270 nM
Activity [23]: 13.3%
Activity [25]: 17.8%
Compound: COc1ccc(S(=O)(=O)Nc2ccccc2NCc2ccc(C(=O)Nc3ccccc3N)cc2)cc1
GI50 [1]: 12 nM
Activity [4]: Active
Activity [5]: Active
Activity [6]: Active
Activity [8]: Active
Activity [9]: Dose-dependent effect
Activity [10]: Active
Activity [12]: Active
Activity [14]: Active
Activity [16]: Active
Activity [18]: Dose-dependent effect
Activity [19]: Dose-dependent effect
GI50 [20]: 22 nM
Activity [22]: Dose-dependent effect
Activity [24]: Active
Activity [26]: Active
Activity [27]: Active
